Among the data in ChEMBL document CHEMBL3244285, “Hypotensive phospholipids. Some stable analogues of Darmstoff” (J Med Chem, 1978) are heart rate, Activity and Stability values, retold here.

The test system of data set [1] is Rattus norvegicus. Description: Toxicity in awake normotensive rat assessed as heart rate at 1 mg/100 g, iv measured within 2 mins (reference value: 450 +/- 57/min). The class given is organism-based. The following applies: in vivo.
Data set [2] has as its system Rattus norvegicus. Description: Hypotensive activity in awake normotensive rat assessed as mean blood pressure at 1 mg/100 g, iv measured within 2 mins (reference value: 130 +/- 6.9 mmHg). The class given is functional.
The test system of data set [3] is Rattus norvegicus. Description: Toxicity in awake normotensive rat assessed as decrease in heart rate at 1 mg/100 g, iv measured for 10 mins. As to conditions: in vivo. The class given is organism-based. A digest of the protocol:
(§1)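 Chronically catheterized, unrestrained normotensive rats received iv drug in 0.9% NaCl through the venous catheter. Heart rate was followed continuously on chart records from the arterial strain-gauge trace, from the moment of injection for at least 10 min.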

Data set [4] relates to Rattus norvegicus. Description: Toxicity in awake normotensive rat assessed as decrease in heart rate at 1 mg/100 g, iv measured within 2 mins in presence of beta-adrenergic inhibitor propranolol. It counts as organism-based. As to conditions: in vivo.
For data set [5], the system named is Rattus norvegicus. Description: Hypotensive activity in awake normotensive rat assessed as decrease in mean blood pressure at 1 mg/100 g, iv measured within 2 mins in presence of beta-adrenergic inhibitor propranolol. It counts as functional, organism-based.
The nature of data set [6]: Stability of the compound in 0.9% sodium chloride solution at 5 degC measured after 72 hrs. It counts as physicochemical. The essentials: (§2)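 Solution stability was tested by storing drug solutions in 0.9% NaCl at 5 °C. At the stated storage times the stored solutions were given iv to catheterized, unrestrained normotensive rats, and blood pressure and heart-rate responses were re-measured by arterial strain gauge.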

Data set [7] has as its system Rattus norvegicus. Description: Toxicity in awake normotensive rat assessed as heart rate at 1 mg/100 g, iv measured within 2 mins (reference value: 430 +/- 50/min). It counts as organism-based. The following applies: in vivo.
Data set [8] concerns Rattus norvegicus. Put plainly: Toxicity in awake normotensive rat assessed as heart rate at 2 mg/100 g, iv measured within 2 mins (reference value: 420/min). As to conditions: in vivo. It counts as organism-based.
Data set [9] deals with Rattus norvegicus. Description: Toxicity in awake normotensive rat assessed as cardiac arrest at 4 mg/100 g, iv measured within 2 mins. The class given is organism-based. The following applies: in vivo.
Data set [10] relates to Rattus norvegicus. Put plainly: Hypotensive activity in awake normotensive rat assessed as mean blood pressure at 1 mg/100 g, iv measured within 2 mins (reference value: 125 +/- 16 mmHg). It counts as functional.
Data set [11] concerns Rattus norvegicus. Put plainly: Hypotensive activity in awake normotensive rat assessed as mean blood pressure at 2 mg/100 g, iv measured within 2 mins (reference value: 125 mmHg). It counts as functional.
In data set [12] the test system is Rattus norvegicus. Description: Toxicity in awake normotensive rat assessed as decrease in heart rate at 2 mg/100 g, iv measured for 10 mins. It counts as organism-based. As to conditions: in vivo. A digest of the protocol:
as §1

Data set [13] concerns Rattus norvegicus. Description: Toxicity in awake normotensive rat assessed as decrease in heart rate at 2 mg/100 g, iv measured within 2 mins in presence of beta-adrenergic inhibitor propranolol. It counts as organism-based. As to conditions: in vivo.
Data set [14] has as its system Rattus norvegicus. Put plainly: Hypotensive activity in awake normotensive rat assessed as decrease in mean blood pressure at 2 mg/100 g, iv measured within 2 mins in presence of beta-adrenergic inhibitor propranolol. The class given is functional, organism-based.
Data set [15] is filed under the species Rattus norvegicus. Put plainly: Hypotensive activity in spontaneous hypertensive rat model measured after 48 hrs. It counts as functional, organism-based.
For data set [16], the species on record is Rattus norvegicus. Description: Toxicity in spontaneous hypertensive rat model assessed as bradycardia measured after 48 hrs. The class given is organism-based. The following applies: in vivo.
The nature of data set [17]: Stability of the compound in 0.9% sodium chloride solution at 5 degC measured within 1 hr. The class given is physicochemical. The essentials: as §2
Data set [18] has as its system Rattus norvegicus. Put plainly: Toxicity in awake normotensive rat assessed as heart rate at 1 mg/100 g, iv measured within 2 mins (reference value: 430 +/- 40/min). It counts as organism-based. As to conditions: in vivo.
In data set [19] the test system is Rattus norvegicus. Put plainly: Hypotensive activity in awake normotensive rat assessed as mean blood pressure at 1 mg/100 g, iv measured within 2 mins (reference value: 115 +/- 17 mmHg). It counts as functional.
A short description of data set [20]: Stability of the compound in 0.9% sodium chloride solution at 5 degC measured after 24 hrs. It counts as physicochemical. A digest of the protocol: as §2

Activity calls are given as the source filed them. No cut-off for these calls is given here.

In the case of `CCCCCCCCCCCCCCCC1CCC(COP(=O)([O-])O)C1.[Na+]` (stereo unspecified), the heart rate with Rattus norvegicus [1] stood at 375 beats/min. Also, the Activity is 120 mmHg with Rattus norvegicus [2], “Toxic” in the data set on Rattus norvegicus [3] and “Toxic” in the data set with Rattus norvegicus [4]. For the same compound, in the data set on Rattus norvegicus [5], the result was Active. In addition, in data set [6], the Stability result is “Stable”.

Turning to `CCCCCCCCCCCCCCCC1OCC(COP(=O)([O-])O)O1.[Na+]` (stereo unspecified), the heart rate in the data set on Rattus norvegicus [7] came out at 310 beats/min; with Rattus norvegicus [8], 250 beats/min. Moreover, the Activity result with Rattus norvegicus [9] is “Toxic”; in the data set with Rattus norvegicus [10], 100 mmHg; in the data set with Rattus norvegicus [11], 100 mmHg; with Rattus norvegicus [3] it was “Toxic”; in the data set on Rattus norvegicus [12] it was “Toxic”; in the data set on Rattus norvegicus [4] it was “Toxic”. The Activity entry in the data set with Rattus norvegicus [13] and in the data set filed under Rattus norvegicus [16] was “Toxic” in each case. Moreover, the result with Rattus norvegicus [5], in the data set on Rattus norvegicus [14] and in the data set filed under Rattus norvegicus [15] was Active. The Stability result in [17] is given as “Unstable”.

As to `CCCCCCCCCCCCCCCC1CCC(COP(=O)([O-])O)O1.[Na+]` (stereo unspecified), the heart rate in the data set with Rattus norvegicus [18] came out at 350 beats/min. Moreover, the Activity in the data set on Rattus norvegicus [19] is 100 mmHg; with Rattus norvegicus [3], “Toxic”; in the data set with Rattus norvegicus [4], “Toxic”. In the data set with Rattus norvegicus [5], the outcome was Active. Also, the Stability entry in data set [20] is “Stable”.
